Compound activity as filed in PubChem BioAssay.
An excerpt weighted towards active compounds, which were near 1.6% of everything screened.
C8 TRAIL sens: viability loss with TRAIL in NB7+C8 cells, primary screen, TRAIL sensitizer project, cell-based, ATPlite luminescence | inhibition (viability loss, TRAIL sensitization), % at 10 µM | 360,000 tested, 1% active | AID 624354, 2012;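 active means compounds causing at least 50% loss of cell viability in the single-dose screen, relative to plate controls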
FLuc act counter: FLuc activators, initial screening, artefact control for FLuc-dependent activation tests, biochemical, ATPlite luminescence | Luciferin 4-monooxygenase (Photinus pyralis), P08659 | ATPlite luciferase biochemical, 10 min; 0 = ATP-free wells, 1 = DMSO control | activation factor at 10 µM | 200,000 tested, under 10 active | AID 1027, 2008;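 active means luciferase activation factor, scaled between plate controls, of at least 2 with compound at 10 µM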
Target sequence (P08659 whole entry, looked up): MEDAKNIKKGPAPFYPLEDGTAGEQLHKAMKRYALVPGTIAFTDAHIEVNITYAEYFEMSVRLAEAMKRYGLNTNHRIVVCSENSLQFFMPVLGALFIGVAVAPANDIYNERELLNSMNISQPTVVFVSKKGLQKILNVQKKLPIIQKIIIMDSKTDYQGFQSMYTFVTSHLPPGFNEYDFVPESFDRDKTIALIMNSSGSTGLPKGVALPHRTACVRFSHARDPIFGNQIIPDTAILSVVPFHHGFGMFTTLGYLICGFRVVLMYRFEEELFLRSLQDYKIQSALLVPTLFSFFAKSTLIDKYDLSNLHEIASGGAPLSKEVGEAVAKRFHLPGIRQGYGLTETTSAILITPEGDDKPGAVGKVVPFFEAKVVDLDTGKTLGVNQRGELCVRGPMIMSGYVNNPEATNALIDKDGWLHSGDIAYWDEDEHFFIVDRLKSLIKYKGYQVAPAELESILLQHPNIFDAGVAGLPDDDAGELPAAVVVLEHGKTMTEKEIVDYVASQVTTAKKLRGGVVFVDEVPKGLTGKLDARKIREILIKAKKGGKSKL
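test system = cell-free luciferase reagent | medium = PBS as buffer for the ATP substrate | dosing = test compounds dosed from 2 mM stocks in 100% DMSO | incubation = 10 min at ambient temperature | detection = luminescence measurement of luciferase light output | benchmarks = low control with PBS replacing ATP, high control enzyme plus ATP without compound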
PPC-1+TRAIL kill: compounds killing PPC-1 cancer cells with TRAIL present, primary screen, TRAIL potentiator project, ATPLite luminescence, uHTS. cell killing (% activity), % at 4 µM or 5 µM. 220,000 tested, 0.41% active. PPC-1 cells + TRAIL, ATPLite viability luminescence;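 active means cell killing above 50% in the first pass at 4 µM, then a duplicate retest at 5 µM averaging 50% or more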
FLuc inh counter: firefly luciferase enzyme inhibitors, primary screen, artefact control for luciferase-based inhibitor screens, biochemical, luminescence, ATPLite; Luciferin 4-monooxygenase (Photinus pyralis), P08659; 10 min; inhibition, % at 10 µM; 200,000 tested, 1.5% active; AID 1006, 2008;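 active means inhibition above about 50% when tested at 10 µM, limit read from the data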
Platelet DG rel: inhibitors of platelet dense granule secretion, primary screen, cell-based, MLPCN, human platelets | 300,000 tested, 0.22% active | human platelet-rich plasma, SFLLRN dense granule ATP release, luminescence | inhibition, %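 (compounds screened at 7.5 µM in platelet-rich plasma)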;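 active means mean replicate score, as percent of positive control, at or above 50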
Each line names hits and unclear results; the compound was inactive in the other large screens.

COc1ccc(-c2cnnc(N/N=C/c3ccc(O)c(OC)c3)n2)cc1	C8 TRAIL sens 58.7, FLuc inh counter 81.2
CC1=C(C(=O)N(C)C)CC(CC(=O)NC2CCCC2)C(=O)N1Cc1ccccc1 (stereo not drawn)	none (no result: FLuc act counter, PPC-1+TRAIL kill, FLuc inh counter, Platelet DG rel)
O=C(CN1C(=O)c2ccccc2S1(=O)=O)c1ccccc1F	C8 TRAIL sens 46.3 (no result: FLuc act counter, PPC-1+TRAIL kill, FLuc inh counter)
CN(Cc1cnn(-c2ccc(F)cc2)c1)C(=O)[C@H]1O[C@@H](n2ccc(=O)[nH]c2=O)[C@H](O)[C@@H]1O	none (no result: FLuc act counter, PPC-1+TRAIL kill, FLuc inh counter, Platelet DG rel)
CCOc1ccc(CCNC(=O)Cn2ncn3nc(-c4ccc(OC)cc4)cc3c2=O)cc1	none (no result: FLuc act counter, PPC-1+TRAIL kill, FLuc inh counter)
CC(O)(c1ccccc1)c1nc(-c2cccc(C#N)c2)cs1 (stereo not drawn)	none (no result: FLuc act counter, PPC-1+TRAIL kill, FLuc inh counter, Platelet DG rel)
O=C(Nc1nc(OCCN2CCCC2=O)cnc1/C=C\c1ccccc1)c1cc2ccccc2s1	none (no result: FLuc act counter, PPC-1+TRAIL kill, FLuc inh counter, Platelet DG rel)
C/C(=N\Nc1nc2ccccc2s1)c1cccs1	C8 TRAIL sens 67, FLuc inh counter 61
CC(C)(C)NC(=O)C1c2ccccc2OCC(=O)N1Cc1ccco1 (stereo not drawn)	none (no result: FLuc act counter, PPC-1+TRAIL kill, FLuc inh counter, Platelet DG rel)
COc1ccc(NC(=O)c2cc(C3CCCCN3S(=O)(=O)Cc3ccccc3)on2)c(C)c1 (stereo not drawn)	none (no result: FLuc act counter, PPC-1+TRAIL kill, FLuc inh counter, Platelet DG rel)
CC(C)C(=O)Nc1ccc(-c2nc3ncccc3o2)cc1	none (no result: FLuc act counter, PPC-1+TRAIL kill, FLuc inh counter)
N#Cc1cccc(C(=O)C(=O)N2CCN(C(=O)OCc3ccccc3)CC2)c1	none (no result: FLuc act counter, PPC-1+TRAIL kill, FLuc inh counter, Platelet DG rel)
CCCCn1nnnc1C(c1ccccc1)N1CCN(c2c(Cl)cncc2Cl)CC1 (stereo not drawn)	none (no result: FLuc act counter, PPC-1+TRAIL kill, FLuc inh counter, Platelet DG rel)
N/C(=N\OC(=O)c1cccc(Cl)c1)c1ccccn1	C8 TRAIL sens 56, FLuc inh counter 91
C#CCOCCOCCOCCNc1nc(N2CCN(C(=O)CCCCCCCCCCNC(=O)[C@H](CCCCN)n3cc(C)nn3)CC2)nc(N2CCN(C(=O)CCCCCCCCCCNC(=O)[C@@H]([C@H](C)O)n3cc(C)nn3)CC2)n1	none (no result: FLuc act counter, PPC-1+TRAIL kill, FLuc inh counter, Platelet DG rel)
O=C1CCN(N=Nc2cccc(Cl)c2)N1	Platelet DG rel 52.8 (no result: C8 TRAIL sens)
CCOC(=O)N/N=C/c1c(C)nn(-c2ccccc2Cl)c1Cl	none
Nc1ccc[n+](CC(=O)c2ccccc2)c1	none (no result: FLuc act counter, PPC-1+TRAIL kill, FLuc inh counter)
C/C(=N/N=C/c1ccc(N(C)C)cc1)c1ccccc1	C8 TRAIL sens 55.9, FLuc inh counter 76.7, Platelet DG rel 56.2
CN(C)CCNC(=O)c1cccc(-c2cc(NC=O)c3ncc(-c4cccc(C(F)(F)F)c4)n3c2)c1	C8 TRAIL sens 79 (no result: FLuc act counter, PPC-1+TRAIL kill, FLuc inh counter, Platelet DG rel)
O=c1c2ccccc2oc2ccc(NCCCn3ccnc3)cc12	C8 TRAIL sens 50.4 (no result: FLuc act counter, PPC-1+TRAIL kill, FLuc inh counter)
CC(=O)Oc1ccccc1/C=C/c1nc2ccccc2c(=O)o1	C8 TRAIL sens 81.6 (no result: FLuc act counter, PPC-1+TRAIL kill, FLuc inh counter)
OCC[C@@H]1C[C@H](O)[C@@H](O)[C@@]2(OCc3cc(C(F)(F)F)ccc32)O1	none (no result: FLuc act counter, PPC-1+TRAIL kill, FLuc inh counter, Platelet DG rel)
COc1ccc(-c2cc3c(=O)n(CC(=O)NCCCN4CCN(Cc5ccccc5)CC4)ncn3n2)cc1	C8 TRAIL sens 80.2 (no result: FLuc act counter, PPC-1+TRAIL kill, FLuc inh counter)
COc1ccc(C(=O)Nc2ccc3ccccc3n2)c(OC)c1OC	C8 TRAIL sens 83.0 (no result: FLuc act counter, PPC-1+TRAIL kill, FLuc inh counter)
O=C(/C=C/C(Cl)(Cl)Cl)Nc1ccc(Cl)cc1	C8 TRAIL sens 93 (no result: FLuc act counter, PPC-1+TRAIL kill, FLuc inh counter, Platelet DG rel)
Cc1c(C(=O)NCc2ccc([N+](=O)[O-])cc2)sc(=O)n1Cc1ccc2c(c1)OCO2	none (no result: FLuc act counter, PPC-1+TRAIL kill, FLuc inh counter, Platelet DG rel)
Cc1cnc(C(=O)Nc2ccc(OC(F)(F)F)cc2)cn1	none (no result: FLuc act counter, PPC-1+TRAIL kill, FLuc inh counter)
O=C(Nc1nc2ccccc2[nH]1)C12CC3CC(CC(C3)C1)C2	C8 TRAIL sens 69.8, FLuc inh counter 50.3
c1ccc2[nH]c(-c3cscn3)nc2c1	none
CCOC(=O)C1(C)CCN1C(=O)c1ccc2c(c1)CCO2 (stereo not drawn)	none (no result: FLuc act counter, PPC-1+TRAIL kill, FLuc inh counter, Platelet DG rel)
CSc1ncnc2c1ncn2CCCN1CCN(Cc2cccc3ccccc23)CC1	none (no result: FLuc act counter, PPC-1+TRAIL kill, FLuc inh counter, Platelet DG rel)
Cc1ccsc1/C=N/Nc1nc(=O)[nH]nc1C	FLuc inh counter 52, Platelet DG rel 51
COCc1cc(C)nc(SCC[N+](C)(C)CC(=O)c2ccc(Br)cc2)c1C#N	Platelet DG rel 50.7
O=C(O)c1cccc(-c2noc(-c3cccc(Cl)c3)n2)c1	C8 TRAIL sens 62.1 (no result: FLuc act counter, PPC-1+TRAIL kill, FLuc inh counter, Platelet DG rel)
COC(=O)C[C@H]1C[C@H]2c3cc(NC(=O)Nc4ccc(C(F)(F)F)cc4)ccc3O[C@H]2[C@@H](CO)O1	none (no result: FLuc act counter, PPC-1+TRAIL kill, FLuc inh counter, Platelet DG rel)
CN(C)C=Nc1ccc2nc3c(cc2c1)[nH]c1ccccc13	C8 TRAIL sens 76.0 (no result: FLuc act counter, PPC-1+TRAIL kill, FLuc inh counter)
COc1ccc(C=Nc2cccc3c(=O)[nH][nH]c(=O)c23)c2ccccc12	none
O=C(Nc1ccc(OC(F)(F)F)cc1)C1=NCCN1	FLuc inh counter 63.2
O=C(OCc1ccccc1)N1CCCCC1c1c(Cl)cccc1Br (stereo not drawn)	none (no result: FLuc act counter, PPC-1+TRAIL kill, FLuc inh counter, Platelet DG rel)
O=C(NCc1ccco1)c1cccc2c(-c3ccc(F)c(F)c3)coc12	none (no result: FLuc act counter, PPC-1+TRAIL kill, FLuc inh counter, Platelet DG rel)
Cc1nn(-c2ccccc2Cl)c(Cl)c1/C=N/Nc1nc2ccccc2s1	C8 TRAIL sens 56, FLuc inh counter 81
CCOC(=O)[C@]12CCC=C1N(CCC1=CCCCC1)C(=O)[C@H](CC(=O)N1CCSCC1)C2	none (no result: FLuc act counter, PPC-1+TRAIL kill, FLuc inh counter, Platelet DG rel)
CCOC(=O)Cn1c(O)c(N=NC(=O)OC)c2ccccc21	none (no result: FLuc act counter, FLuc inh counter)
COc1ccc(C(=O)NCCN(C)C)c2nc3ccccc3cc12	C8 TRAIL sens 51.3 (no result: FLuc act counter, PPC-1+TRAIL kill, FLuc inh counter, Platelet DG rel)
COc1cccc(C=Nc2cccc3c(=O)[nH][nH]c(=O)c23)c1O	FLuc inh counter 80
N/C(=N\OC(=O)c1cccc(Br)c1)c1ccccc1	C8 TRAIL sens 89, FLuc inh counter 90
CN(C)c1ncnc2c1ncn2[C@H]1CN(Cc2cccs2)C[C@@H](CO)O1	none (no result: FLuc act counter, PPC-1+TRAIL kill, FLuc inh counter, Platelet DG rel)
CCCCN1C(=O)C(CC(=O)NC2CCCC2)CC(C(=O)N(C(C)C)C(C)C)=C1C (stereo not drawn)	none (no result: FLuc act counter, PPC-1+TRAIL kill, FLuc inh counter, Platelet DG rel)
O=C(/C=C/c1ccc(Cl)cc1Cl)c1ccc[nH]1	FLuc inh counter 51.6
COc1ccc(/C=C/c2nc3ccccc3n2Cc2ccccc2OC)cc1	C8 TRAIL sens 78, FLuc inh counter 88
CCOc1cc(OCC)cc(C(=O)N2CCC[C@@H]2C(=O)N2CCC[C@@H]2C(=O)NCc2ccccc2Cl)c1	none (no result: FLuc act counter, PPC-1+TRAIL kill, FLuc inh counter, Platelet DG rel)
